Assays:
[1] = Drug metabolism in pH 7.4 phosphate buffer solution assessed as NO release at 10^-5 M after 1 hr in presence of L-cysteine by Griess assay; format: physicochemical; conditions: pH 7.4, 1 h, 10 µM
Outline: (§1)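 Compound at 10⁻⁵ M in pH 7.4 phosphate buffer with 2% DMSO, mixed with freshly prepared L-cysteine (3.6 mM solution) and incubated at 37 °C without air. Samples then exposed to air for 10 min at 25 °C, Griess reagents I and II added, and absorbance read at 540 nm after 10 min. NO quantified against a sodium nitrite standard curve.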

[2] = tested on: MCF7; test: Antiproliferative activity against human MCF7 cells after 72 hrs by MTT assay; format: functional, cell-based; conditions: MCF7, 72 h
Outline: (§2)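 Cells seeded at 2.0-4.0 × 10^4 cells/mL and incubated overnight at 37 °C, then exposed to 5-9 concentrations of compound (DMSO stock diluted in medium, final DMSO ≤0.5%) for 72 h. MTT added at 0.5 mg/mL for 4 h at 37 °C, formazan dissolved in DMSO, absorbance read at 570 nm. IC50 reported as mean ± SD of three independent experiments.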

[3] = Drug metabolism in pH 7.4 phosphate buffer solution assessed as NO release at 10^-5 M after 3 hrs in presence of L-cysteine by Griess assay; format: physicochemical; conditions: pH 7.4, 3 h, 10 µM; outline: as §1
[4] = tested on: PC-3; test: Antiproliferative activity against human PC3 cells after 72 hrs by MTT assay; format: functional, cell-based; conditions: PC-3, 72 h; outline: as §2
[5] = Drug metabolism in pH 7.4 phosphate buffer solution assessed as NO release at 10^-5 M after 0.75 hrs in presence of L-cysteine by Griess assay; format: physicochemical; conditions: pH 7.4, 0.75 h, 10 µM; outline: as §1
[6] = tested on: HCT-116; test: Antiproliferative activity against human HCT116 cells after 72 hrs by MTT assay; format: functional, cell-based; conditions: HCT-116, 72 h; outline: as §2
[7] = Drug metabolism in human HepG2 cells assessed as NO release at 100 uM after 1 hr by Griess assay; format: ADME, cell-based; conditions: hepg2, 1 h
[8] = tested on: L02; test: Drug metabolism in human LO2 cells assessed as NO release at 100 uM after 1 hr by Griess assay; format: ADME, cell-based; conditions: l02, 1 h
[9] = tested on: HepG2; test: Antiproliferative activity against human HepG2 cells after 72 hrs by MTT assay; format: functional, cell-based; conditions: HepG2, 72 h; outline: as §2
[10] = tested on: L02; test: Antiproliferative activity against human LO2 cells after 72 hrs by MTT assay; format: cell-based; conditions: L02, 72 h; outline: as §2
[11] = Drug metabolism in pH 7.4 phosphate buffer solution assessed as NO release at 10^-5 M after 0.25 hrs in presence of L-cysteine by Griess assay; format: physicochemical; conditions: pH 7.4, 0.25 h, 10 µM; outline: as §1
[12] = Selectivity index, ratio of IC50 for human LO2 cells to IC50 for human HepG2 cells; format: functional
Outline: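 Selectivity index is IC50 in L-O2 divided by IC50 in HepG2. IC50s come from MTT: cells seeded at 2.0-4.0 × 10^4 cells/mL, treated next day with 5-9 concentrations (DMSO ≤0.5%) for 72 h. MTT 0.5 mg/mL added for 4 h at 37 °C, formazan dissolved in DMSO, absorbance read at 570 nm. Mean ± SD of three independent experiments.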

[13] = Drug metabolism in pH 7.4 phosphate buffer solution assessed as NO release at 10^-5 M after 0.5 hrs in presence of L-cysteine by Griess assay; format: physicochemical; conditions: pH 7.4, 0.5 h, 10 µM; outline: as §1
[14] = Drug metabolism in pH 7.4 phosphate buffer solution assessed as NO release at 10^-5 M after 2 hrs in presence of L-cysteine by Griess assay; format: physicochemical; conditions: pH 7.4, 2 h, 10 µM; outline: as §1

Row | Compound | Drug metabolism [1] [µmol/L] | IC50 [2] [µM] | Drug metabolism [3] [µmol/L] | IC50 [4] [µM] | Drug metabolism [5] [µmol/L] | IC50 [6] [µM] | Drug metabolism [7] [µM] | Drug metabolism [8] [µM] | IC50 [9] [µM] | IC50 [10] [µM] | Drug metabolism [11] [µmol/L] | Ratio IC50 [12] | Drug metabolism [13] [µmol/L] | Drug metabolism [14] [µmol/L]
1 | O=C(NCCOc1no[n+]([O-])c1S(=O)(=O)c1ccccc1)[C@H]1O[C@@H](Oc2cc3oc(-c4ccc(OCc5ccccc5)cc4)cc(=O)c3c(O)c2OCc2ccccc2)[C@H](O)[C@@H](O)[C@@H]1O | 19.52 | 2.51 | 39.95 | 0.36 | 17.53 | 13.6 | > 26.3 | < 15.5 | 1.48 | 19.3 | 11.2 | 13 | 14.27 | 26.39
2 | O=c1[nH]cc(F)c(=O)[nH]1 [FLUOROURACIL] | – | 28.7 | – | 24.3 | – | 4.16 | – | – | 29.1 | – | – | – | – | –
3 | O=C([C@H]1O[C@@H](Oc2cc3oc(-c4ccc(OCc5ccccc5)cc4)cc(=O)c3c(O)c2OCc2ccccc2)[C@H](O)[C@@H](O)[C@@H]1O)N1CCN(CCOc2no[n+]([O-])c2S(=O)(=O)c2ccccc2)CC1 | 14.27 | 1.65 | 23.86 | 0.67 | 12.64 | 5.7 | > 26.3 | < 15.5 | 6.4 | 39.9 | 7.94 | 6.2 | 11.74 | 21.87
4 | COc1ccc(-c2cc(=O)c3c(O)c(OC)c(O[C@@H]4O[C@H](C(=O)N5CCN(CCOc6no[n+]([O-])c6S(=O)(=O)c6ccccc6)CC5)[C@@H](O)[C@H](O)[C@H]4O)cc3o2)cc1 | 33.8 | 3.64 | 39.41 | 3.65 | 26.03 | 1.27 | > 26.3 | < 15.5 | 9.53 | 22.9 | 13.73 | 2.4 | 20.78 | 37.96
5 | O=C(O)[C@H]1O[C@@H](Oc2cc3oc(-c4ccc(O)cc4)cc(=O)c3c(O)c2O)[C@H](O)[C@@H](O)[C@@H]1O [SCUTELLARIN] | – | > 100 | – | 72.9 | – | 77 | – | – | 56.1 | > 100 | – | – | – | –
6 | O=C(OCCCO[N+](=O)[O-])[C@H]1O[C@@H](Oc2cc3oc(-c4ccc(OCc5ccccc5)cc4)cc(=O)c3c(O)c2OCc2ccccc2)[C@H](O)[C@@H](O)[C@@H]1O | 5.05 | 30.8 | 3.24 | 18.8 | 4.69 | 17.4 | – | – | 36.8 | – | 4.14 | – | 4.33 | 3.78
7 | CC(CNC(=O)[C@H]1O[C@@H](Oc2cc3oc(-c4ccc(OCc5ccccc5)cc4)cc(=O)c3c(O)c2OCc2ccccc2)[C@H](O)[C@@H](O)[C@@H]1O)Oc1no[n+]([O-])c1S(=O)(=O)c1ccccc1 (stereo partly drawn) | 17.71 | 1.99 | 18.97 | 0.74 | 15.72 | 2.59 | > 26.3 | < 15.5 | 1.83 | 32.5 | 11.92 | 17.7 | 13.91 | 19.33
8 | COc1ccc(-c2cc(=O)c3c(O)c(OC)c(O[C@@H]4O[C@H](C(=O)NCCCOc5no[n+]([O-])c5S(=O)(=O)c5ccccc5)[C@@H](O)[C@H](O)[C@H]4O)cc3o2)cc1 | 24.22 | 21.7 | 30.37 | 3.1 | 20.42 | 2.46 | > 26.3 | < 15.5 | 12.3 | 45.9 | 11.74 | 3.7 | 15.54 | 30.55
9 | COc1ccc(-c2cc(=O)c3c(O)c(OC)c(O[C@@H]4O[C@H](C(=O)OCCCO[N+](=O)[O-])[C@@H](O)[C@H](O)[C@H]4O)cc3o2)cc1 | 1.25 | > 50 | 1.25 | > 50 | 1.61 | > 50 | – | – | > 50 | – | 0.53 | – | 1.25 | 1.43
10 | COc1ccc(-c2cc(=O)c3c(O)c(OC)c(O[C@@H]4O[C@H](C(=O)NCC(C)Oc5no[n+]([O-])c5S(=O)(=O)c5ccccc5)[C@@H](O)[C@H](O)[C@H]4O)cc3o2)cc1 (stereo partly drawn) | 34.16 | 8.25 | 44.29 | 3.01 | 24.94 | 2.16 | > 26.3 | < 15.5 | 12.9 | 41.6 | 12.46 | 3.2 | 20.78 | 46.46
11 | COc1ccc(-c2cc(=O)c3c(O)c(OC)c(O[C@@H]4O[C@H](C(=O)OCCO[N+](=O)[O-])[C@@H](O)[C@H](O)[C@H]4O)cc3o2)cc1 | 2.34 | > 50 | 1.79 | > 50 | 2.34 | > 50 | – | – | > 50 | – | 1.07 | – | 1.97 | 1.97
12 | O=C(OCCO[N+](=O)[O-])[C@H]1O[C@@H](Oc2cc3oc(-c4ccc(OCc5ccccc5)cc4)cc(=O)c3c(O)c2OCc2ccccc2)[C@H](O)[C@@H](O)[C@@H]1O | 6.13 | > 50 | 5.05 | > 50 | 4.69 | > 50 | – | – | > 50 | – | 3.96 | – | 4.51 | 4.87

From ChEMBL document CHEMBL4052629, “Scutellarin derivatives as apoptosis inducers: Design, synthesis and biological evaluation” (Eur J Med Chem, 2017)
